Most compounds without a hit are left out; they make up all but 11% or so of the library.
D1 allo mod = D1 CRE-luciferase signal change, two-sided – cell-based, HEK293 D1, dopamine EC30, D1 allosteric modulator project, primary screen | dopamine EC30 potentiation; actives deviate in either direction | D(1A) dopamine receptor (Homo sapiens), P21728 | B-score at 10 µM | 5.9% of 58,000 active;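 active = luminescence count or its row- and column-corrected plate score outside the 99.7% band of the plate's sample wells, on either side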
S1P3 agonist = human S1P3 receptor agonists, primary screen, cell-based, primary and confirmation, NFAT-BLA reporter. Sphingosine 1-phosphate receptor 3 (Homo sapiens), Q99500. S1P3 NFAT-BLA reporter cells, agonism, FRET ratio; relative to 1 µM S1P, basal subtracted. activation, % at 4.5 µM. 0.1% of 60,000 active. AID 373, 2006;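 active = activation above the screen-wide mean plus 3 SD, cut at about 4.5% in these data, passing the limit was not always enough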
Target sequence (Q99500 whole entry, looked up): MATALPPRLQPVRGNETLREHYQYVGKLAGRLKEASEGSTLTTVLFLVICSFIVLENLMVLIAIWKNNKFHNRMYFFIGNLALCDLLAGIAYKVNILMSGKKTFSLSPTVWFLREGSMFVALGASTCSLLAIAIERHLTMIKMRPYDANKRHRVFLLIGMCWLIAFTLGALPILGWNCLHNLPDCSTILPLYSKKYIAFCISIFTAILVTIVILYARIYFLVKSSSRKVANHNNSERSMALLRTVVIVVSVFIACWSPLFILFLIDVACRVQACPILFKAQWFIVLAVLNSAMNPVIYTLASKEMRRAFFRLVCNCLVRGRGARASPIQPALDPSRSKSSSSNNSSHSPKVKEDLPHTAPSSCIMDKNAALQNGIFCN
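Material: Human S1P3 NFAT-BLA reporter CHO cells | Incubation: Overnight plating, 4 h compound 37 °C, 2 h substrate RT | Signal: FRET β-lactamase substrate fluorescence, excitation 405 nm, 460/535 nm emission ratio, background-subtracted | Compound: 4.5 µM final, single dose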
M1 agonist = M1 muscarinic receptor agonists, primary screen, CHO-M1 cells, Fluo-4 calcium, agonist mode; Muscarinic acetylcholine receptor M1; Fluo-4 calcium fluorescence; hits give high values; B-score at 10 µM; 3% of 64,000 active; AID 626, 2007;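 active = fluorescence rise, raw or as B-score row- and column-corrected plate score, outside the 99.7% band of its plate's samples, either direction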
S1P1 ag-PAM = S1P1 agonists and agonism potentiators, primary screen, cell-based, primary and confirmation screens, CRE-bla reporter. activation, % at 9.5 µM. 0.57% of 56,000 active. AID 449, 2006. Sphingosine 1-phosphate receptor 1 (Homo sapiens), P21453. S1P1 CRE-bla cells, forskolin, beta-lactamase FRET, potentiator mode; S1P1 agonist co-added at EC20, 2 nM; 100% = saturating reference agonist, 0% = basal;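 active = activation above a cutoff set at the mean activation of all tested compounds plus 3 SD, cut at about 54% in these data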;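 note: forskolin at 4 µM as EC80 and the EC20 agonist is SEW2871; 100% = SEW2871 at its EC100 plus forskolin at EC80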
M1 antag = antagonists of rat M1 muscarinic receptor | Muscarinic acetylcholine receptor M1 (Rattus norvegicus), P08482 | 3.4% of 64,000 active | CHO-M1 cells, Fluo-4 calcium, ACh EC80 antagonist mode; hits give low values | B-score at 10 µM | AID 628, 2007;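 active = calcium fluorescence response, raw or row-and-column corrected B-score, differing from the plate sample mean either way at a set confidence level, mostly lower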
D1 PAM confirm = D1 receptor positive allosteric modulators, retest, confirmation, cell-based, HEK293 D1, CRE-luciferase, duplicate; luminescence at 10 µM; 88% of 2,200 active; shares compounds with D1 allo mod; dopamine EC30 potentiation; hits give high values;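 active = luminescence in either of two replicates above the same-plate mean plus 3 SD of the low-dose dopamine control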
D1 ag no DA = D1 receptor agonism without dopamine, confirmation, mechanism study for D1 allosteric modulator project, cell-based, HEK293 D1, CRE-luciferase, secondary assay 1; luminescence at 10 µM; shares compounds with D1 allo mod; luminescence, no dopamine; hits give high values; AID 646, 2007; 0.8% of 1,900 active; in the data active = luminescence above about 3900
Isoprot counter = isoproterenol response counter-screen activity for D1 modulators; shares compounds with D1 allo mod; HEK293 D1 CRE-luciferase, isoproterenol EC30 counter-screen; hits give high values; luminescence at 10 µM; 63% of 2,200 active;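 active = luminescence in either replicate above plate mean of wells with a partly effective reference agonist dose plus 3 SD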;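 note: isoproterenol raises cAMP through native beta-adrenoceptor Gs so signal bypasses D1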
* marks the source's active call; other numbers are inactive results.

Results for COc1cccc(NC(=O)CSc2nnc(-c3cccc(OC(C)C)c3)n2N)c1 ?
D1 allo mod: -0.0878; S1P3 agonist: -1.6; M1 agonist: -0.357; S1P1 ag-PAM: 1.2; M1 antag: 0.66

How did CCc1c(C)c(C#N)c2nc3ccccc3n2c1N(C)C do in these assays?
D1 allo mod: 4.93*; S1P3 agonist: -0.7; M1 agonist: 1.13; S1P1 ag-PAM: -26.8; M1 antag: 2.29*; D1 PAM confirm: 9428*; D1 ag no DA: 1532; Isoprot counter: 4636*

Results for CS(=O)(=O)c1sc2nc(-c3cccs3)cc(-c3ccccc3)c2c1N ?
D1 allo mod: 5.14*; S1P3 agonist: -0.2; M1 agonist: -1.26; S1P1 ag-PAM: 40.5; M1 antag: 0.959; D1 PAM confirm: 15760*; D1 ag no DA: 1468; Isoprot counter: 2904

Results for CCOc1ccc(CCNC(=O)CCN2C(=O)COc3ccccc32)cc1OCC ?
D1 allo mod: 2.73*; S1P3 agonist: -0.7; M1 agonist: 0.205; S1P1 ag-PAM: -7.8; M1 antag: -0.0129; D1 PAM confirm: 9680*; D1 ag no DA: 1836; Isoprot counter: 3320*

How did COc1ccc(C2c3c(-c4cc(Cl)c(C)cc4O)n[nH]c3C(=O)N2Cc2cccnc2)cc1OC (centres undefined) do in these assays?
D1 allo mod: 4.27*; S1P3 agonist: -0.8; M1 agonist: -1.67; S1P1 ag-PAM: -39.0; M1 antag: -0.23; D1 PAM confirm: 9304*; Isoprot counter: 4244*

Results for CCCCn1c(SCc2ccc(Cl)cc2)nc2c1c(=O)[nH]c(=O)n2C ?
D1 allo mod: 7.4*; S1P3 agonist: -0.4; M1 agonist: 0.346; S1P1 ag-PAM: -14.8; M1 antag: 0.309; D1 PAM confirm: 25640*; D1 ag no DA: 1752; Isoprot counter: 8420*

Results for CCOC(=O)Cc1c(C)nc2c(-c3ccc(Cl)cc3)c[nH]n2c1=O ?
D1 allo mod: -0.786; S1P3 agonist: -0.6; M1 agonist: -1.06; S1P1 ag-PAM: -1.3; M1 antag: 0.578

How did CCOc1cc(C(=O)Nc2ccc3c(c2)OCO3)ccc1OC(F)F do in these assays?
D1 allo mod: 7.62*; S1P3 agonist: -0.3; M1 agonist: -0.647; S1P1 ag-PAM: 10.1; M1 antag: -0.311; D1 PAM confirm: 13356*; D1 ag no DA: 1552; Isoprot counter: 3896*

How did Nc1ccc2[nH]ncc2c1 do in these assays?
D1 allo mod: -0.755; S1P3 agonist: -0.1; M1 agonist: -0.303; S1P1 ag-PAM: -11.7; M1 antag: 0.446

What do the screens show for `COc1cccc(-c2nc(NCC3CCCO3)c3ccccc3n2)c1O` (centres undefined)?
S1P3 agonist: -0.3; M1 agonist: 7.1; S1P1 ag-PAM: -22.7; M1 antag: -0.825

How did CCn1c(N2CCN(C(=O)C34CC5CC(CC(C5)C3)C4)CC2)nc2ccccc21 do in these assays?
D1 allo mod: 0.0507; S1P3 agonist: -1.6; M1 agonist: 0.395; S1P1 ag-PAM: -3.8; M1 antag: -0.153

What do the screens show for `O=C(NC1CCCCC1)c1cnn2c(C(F)(F)F)cc(-c3ccco3)nc12`?
D1 allo mod: 5.25*; M1 agonist: 1.09; M1 antag: -1.38; D1 PAM confirm: 6744*; D1 ag no DA: 1356; Isoprot counter: 3856*

Results for CC(=O)NC(CC(C)C)C(=O)NC(=O)NCc1ccccc1 (centres undefined) ?
D1 allo mod: 0.0562; S1P3 agonist: -1.1; M1 agonist: 0.979; S1P1 ag-PAM: -22.6; M1 antag: 0.0799

Results for CC(NC(=O)c1ccco1)C(c1cccs1)N1CCOCC1 (centres undefined) ?
S1P3 agonist: 0.6; M1 agonist: 0.756; S1P1 ag-PAM: -18.3; M1 antag: 0.923

How did COc1ccc(S(=O)(=O)Nc2ccc3c(c2)OCO3)cc1OC do in these assays?
D1 allo mod: 3.06*; S1P3 agonist: 0.5; M1 agonist: 0.37; S1P1 ag-PAM: -2.7; M1 antag: 0.374; D1 PAM confirm: 9304*; D1 ag no DA: 1612; Isoprot counter: 2820

What do the screens show for `COc1ccc2c(C)nc(Nc3nc(C)cc(=O)[nH]3)nc2c1`?
D1 allo mod: -0.0989; S1P3 agonist: 0.6; M1 agonist: -0.239; S1P1 ag-PAM: -114.7; M1 antag: 0.155

How did CC(=O)c1ccc(OCC(O)CN2CCN(c3ccccn3)CC2)cc1 (centres undefined) do in these assays?
D1 allo mod: 0.0691; S1P3 agonist: -0.8; M1 agonist: 0.301; S1P1 ag-PAM: 1.7; M1 antag: 0.119

Results for Cc1cc(Nc2ccc(C)c(F)c2)n2ncnc2n1 ?
D1 allo mod: 3.29*; S1P3 agonist: 0.6; M1 agonist: -0.352; S1P1 ag-PAM: -15.2; M1 antag: 0.00887; D1 PAM confirm: 5852; D1 ag no DA: 1648; Isoprot counter: 2384

What do the screens show for `CCC(C)NC(=O)c1ccccc1NS(=O)(=O)c1ccc(OC)c(OC)c1` (centres undefined)?
D1 allo mod: -0.0146; S1P3 agonist: -0.4; M1 agonist: -0.338; S1P1 ag-PAM: 1.4; M1 antag: -0.278

How did CCCCn1c(NC(=O)CC)c(C#N)c2nc3ccccc3nc21 do in these assays?
D1 allo mod: 7.18*; S1P3 agonist: 0.4; M1 agonist: -1.23; S1P1 ag-PAM: -1.1; M1 antag: 0.277; D1 PAM confirm: 14868*; D1 ag no DA: 1560; Isoprot counter: 3520*

How did CNC[C@H](O)c1cccc(O)c1 do in these assays?
D1 allo mod: 17.4*; S1P3 agonist: -4.4; M1 agonist: 0.443; S1P1 ag-PAM: 13.7; M1 antag: -0.502; D1 PAM confirm: 11024*; D1 ag no DA: 5672*; Isoprot counter: 16336*

Results for C=CCN(CC=C)C(=O)C1CCC(C(=O)N(CC=C)CC=C)CC1 (centres undefined) ?
D1 allo mod: -0.0163; S1P3 agonist: -0.4; M1 agonist: -0.515; S1P1 ag-PAM: 6.3; M1 antag: -0.937

What do the screens show for `Brc1ccc(-c2nn3c(Cc4ccccc4)nnc3s2)o1`?
D1 allo mod: 3.81*; S1P3 agonist: -0.8; M1 agonist: 0.027; S1P1 ag-PAM: 13.9; M1 antag: 0.467; D1 PAM confirm: 11236*; D1 ag no DA: 1820; Isoprot counter: 3280

What do the screens show for `CCn1c(CSc2nnc(-c3ccoc3C)n2C)nc2cc(S(=O)(=O)N(C)C)ccc21`?
D1 allo mod: 0.533; S1P3 agonist: 0.4; M1 agonist: 0.41; S1P1 ag-PAM: 13.4; M1 antag: 0.0264

High-throughput results: PubChem BioAssay, several laboratories
